Assay results reported in ChEMBL document CHEMBL1143257, “Structure-activity relationships of novel HIV-1 protease inhibitors containing the 3-amino-2-chlorobenzoyl-allophenylnorstatine structure” (Bioorg Med Chem, 2008).
pEC50, pKi: −log10 of the molar value.

Experiments:
[1] = system: Human immunodeficiency virus 1; experiment: Antiviral activity against HIV1 3B; format: functional, organism-based; settings: Human immunodeficiency virus 1, 3B
[2] = system: Human immunodeficiency virus 1; experiment: Antiviral activity against HIV1 3B in presence of 50% human serum; format: functional, organism-based; settings: Human immunodeficiency virus 1, 3B
[3] = system: Human immunodeficiency virus 1; experiment: Antiviral activity against wild type HIV1; format: functional, organism-based
[4] = system: Human immunodeficiency virus 1; experiment: Antiviral activity against HIV1 mutant strain 1; format: functional, organism-based
Method in brief: (§1)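 PhenoSense phenotypic susceptibility assay on multi-drug-resistant clinical HIV-1 protease variant strains, run in parallel with a wild-type reference. EC50 read in µM. Fold change is mutant EC50 divided by wild-type EC50.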

[5] = system: Human immunodeficiency virus 1; experiment: Antiviral activity against HIV1 mutant strain 2; format: functional, organism-based
Method in brief: (§2)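 PhenoSense phenotypic assay. Strain 2 protease carries L10I, G16A, K45V, F53L, I54V, K55N, D60E, L63P, A71V, I72K, V77I, V82F, I84V, L90M, I93L. EC50 in µM. Fold change is versus the wild-type EC50.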

[6] = system: Human immunodeficiency virus 1; experiment: Antiviral activity against HIV1 mutant strain 3; format: functional, organism-based
[7] = system: Human immunodeficiency virus 1; experiment: Antiviral activity against HIV1 mutant strain 4; format: functional, organism-based
[8] = system: Human immunodeficiency virus 1; experiment: Antiviral activity against HIV1 mutant strain 5; format: functional, organism-based
[9] = system: Human immunodeficiency virus 1; experiment: Antiviral activity against HIV1 mutant strain 6; format: functional, organism-based
[10] = system: Human immunodeficiency virus 1; experiment: Antiviral activity against HIV1 mutant strain 7; format: functional, organism-based
Method in brief: (§3)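 PhenoSense phenotypic assay. Strain 7 protease mutations include T4A, L10I, K20R, L23I, L33F, E35D, M36I, K43T, M46L. EC50 in µM. Fold change is versus the wild-type EC50.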

[11] = system: Human immunodeficiency virus 1; experiment: Ratio of EC50 for HIV1 mutant strain 5 to EC50 for wild type HIV1; format: functional
[12] = system: Human immunodeficiency virus 1; experiment: Ratio of EC50 for HIV1 mutant strain 6 to EC50 for wild type HIV1; format: functional
[13] = system: Human immunodeficiency virus 1; experiment: Ratio of EC50 for HIV1 mutant strain 7 to EC50 for wild type HIV1; format: functional; method in brief: as §3
Protease = Protease (Human immunodeficiency virus 1, UniProt Q9YQ12); experiment: Inhibition of HIV1 protease
[14] = system: Human immunodeficiency virus 1; experiment: Ratio of EC50 for HIV1 mutant strain 1 to EC50 for wild type HIV1; format: functional; method in brief: as §1
[15] = system: Human immunodeficiency virus 1; experiment: Ratio of EC50 for HIV1 mutant strain 2 to EC50 for wild type HIV1; format: functional; method in brief: as §2
[16] = system: Human immunodeficiency virus 1; experiment: Ratio of EC50 for HIV1 mutant strain 3 to EC50 for wild type HIV1; format: functional
[17] = system: Human immunodeficiency virus 1; experiment: Ratio of EC50 for HIV1 mutant strain 4 to EC50 for wild type HIV1; format: functional
[18] = Metabolic stability in human liver microsomes assessed as compound remaining at 5 uM in presence of NADPH by RP-HPLC; format: ADME, Microsome; settings: read-out: Stability
Method in brief: (§4)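 Test drug at 5 µM incubated with liver microsomes (0.5 mg/ml) plus cofactor (1 mM NADPH or 5 mM UDPGA) at 37 °C for 30 min. Residual drug measured by RP-HPLC. Values are the mean percent remaining of duplicates.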

[19] = Metabolic stability in human liver microsomes assessed as compound remaining at 5 uM in presence of UDPGA by RP-HPLC; format: ADME, Microsome; settings: read-out: Stability; method in brief: as §4
[20] = AUC in Beagle dog at 15 mg/kg, po; format: ADME, organism-based, Canis lupus familiaris; parameters: dose 15 mg/kg, route oral; settings: plasma
[21] = Cmax in Beagle dog at 15 mg/kg, po; format: ADME, organism-based, Canis lupus familiaris; parameters: dose 15 mg/kg, route oral; settings: in vivo
[22] = Tmax in Beagle dog at 15 mg/kg, po; format: ADME, organism-based, Canis lupus familiaris; parameters: dose 15 mg/kg, route oral; settings: in vivo
[23] = Volume of distribution at steady state in Beagle dog at 15 mg/kg, iv; format: ADME, organism-based, Canis lupus familiaris; parameters: dose 15 mg/kg, route intravenous; settings: in vivo, read-out: Vdss
[24] = Plasma clearance in Beagle dog at 15 mg/kg, iv; format: ADME, organism-based, Canis lupus familiaris; parameters: dose 15 mg/kg, route intravenous
[25] = Oral bioavailability in Beagle dog at 15 mg/kg; format: ADME, organism-based, Canis lupus familiaris; settings: in vivo
[26] = Plasma concentration in Beagle dog at 15 mg/kg, po after 12 hrs; format: ADME, organism-based, Canis lupus familiaris; parameters: dose 15 mg/kg, route oral
Liver [27] = experiment: Metabolic stability in dog liver microsomes assessed as compound remaining in presence of NADPH by RP-HPLC; format: ADME, Canis lupus familiaris, Microsome; method in brief: as §4
Liver [28] = experiment: Metabolic stability in dog liver microsomes assessed as compound remaining in presence of UDPGA by RP-HPLC; format: ADME, Canis lupus familiaris, Microsome; method in brief: as §4

Sequence of Protease (Q9YQ12 whole entry): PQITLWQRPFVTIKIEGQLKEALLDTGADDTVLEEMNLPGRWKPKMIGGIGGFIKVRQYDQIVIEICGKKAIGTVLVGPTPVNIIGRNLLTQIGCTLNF

| Structure (SMILES) | pEC50 [1] | pEC50 [2] | pKi (Protease) | remaining at 5 µM [18] | remaining at 5 µM [19] | pEC50 [3] | pEC50 [4] | pEC50 [5] | pEC50 [6] | pEC50 [7] | pEC50 [8] | pEC50 [9] | pEC50 [10] | further results |
| --- | --- | --- | --- | --- | --- | --- | --- | --- | --- | --- | --- | --- | --- | --- |
| CC(C)(C)NC(=O)[C@@H]1C[C@@H]2CCCC[C@@H]2CN1C[C@@H](O)[C@H](Cc1ccccc1)NC(=O)[C@H](CC(N)=O)NC(=O)c1ccc2ccccc2n1 | 8.15 | 7.30 |  |  |  | 8.72 | < 6.30 | 7.01 | < 6.30 | < 6.30 | < 6.30 | 6.80 | 6.85 |  |
| CC(C)CN(C[C@@H](O)[C@H](Cc1ccccc1)NC(=O)O[C@H]1CCOC1)S(=O)(=O)c1ccc(N)cc1 | 7.80 | 7.02 | 9.44 |  |  | 7.85 | 7.01 | 6.46 | 6.84 | 7.29 | 6.21 | 6.36 | 6.78 | Ratio EC50 [11]: 43; Ratio EC50 [12]: 30; Ratio EC50 [13]: 12; Ratio EC50 [14]: 7; Ratio EC50 [15]: 25; Ratio EC50 [16]: 10; Ratio EC50 [17]: 4 |
| COc1cccc(C[C@H](NC(=O)c2cccc(N)c2Cl)[C@H](O)C(=O)N2CSC(C)(C)[C@H]2C(=O)NCc2ccccc2C)c1 | 7.68 | 6.86 | 9.59 | 66% | 93% |  |  |  |  |  |  |  |  |  |
| Cc1ccccc1CNC(=O)[C@H]1N(C(=O)[C@@H](O)[C@H](Cc2ccc3c(c2)OCO3)NC(=O)c2cccc(N)c2Cl)CSC1(C)C | 7.70 | 7.11 | 9.79 | 74% | > 95% |  |  |  |  |  |  |  |  |  |
| CCOc1ccc(C[C@H](NC(=O)c2cccc(N)c2Cl)[C@H](O)C(=O)N2CSC(C)(C)[C@H]2C(=O)NCc2ccccc2C)cc1 | 8.22 | 7.46 | 9.51 | 65% | 89% |  |  |  |  |  |  |  |  |  |
| COc1ccc(C[C@H](NC(=O)c2cccc(N)c2Cl)[C@H](O)C(=O)N2CSC(C)(C)[C@H]2C(=O)NCc2ccccc2C)cc1 | 7.74 | 7.06 | 9.51 | 60% | > 95% |  |  |  |  |  |  |  |  |  |
| Cc1cccc(C)c1CNC(=O)[C@H]1N(C(=O)[C@@H](O)[C@H](Cc2ccc3c(c2)OCO3)NC(=O)c2cccc(N)c2Cl)CSC1(C)C | 7.77 | 7.70 | 10.15 | 53% | > 95% |  |  |  |  |  |  |  |  |  |
| Cc1ccccc1CNC(=O)[C@H]1N(C(=O)[C@@H](O)[C@H](Cc2ccccc2)NC(=O)c2cccc(N)c2Cl)CSC1(C)C | 7.11 | 6.78 | 9.45 | 46% | > 95% |  |  |  |  |  |  |  |  |  |
| CC(C)(C)NC(=O)[C@@H]1CN(Cc2cccnc2)CCN1C[C@@H](O)C[C@@H](Cc1ccccc1)C(=O)N[C@H]1c2ccccc2C[C@H]1O | 7.64 | 7.06 |  |  |  | 8.12 | 6.40 | 6.33 | 6.12 | 6.95 | < 5.82 | 6.09 | 6.84 |  |
| Cc1c(O)cccc1C(=O)N[C@@H](CSc1ccccc1)[C@H](O)CN1C[C@H]2CCCC[C@H]2C[C@H]1C(=O)NC(C)(C)C | 7.72 | 6.53 | 9.03 |  |  | 8.27 | 6.34 | 6.46 | 6.38 | < 5.82 | 6.11 | < 5.82 | 6.29 | Ratio EC50 [11]: 141; Ratio EC50 [12]: >273; Ratio EC50 [13]: 94; Ratio EC50 [14]: 82; Ratio EC50 [15]: 64; Ratio EC50 [16]: 75; Ratio EC50 [17]: >273 |
| COC(=O)N[C@H](C(=O)N[C@@H](Cc1ccccc1)[C@@H](O)CN(Cc1ccc(-c2ccccn2)cc1)NC(=O)[C@@H](NC(=O)OC)C(C)(C)C)C(C)(C)C [ATAZANAVIR] | > 8.40 | 8.05 | 10.30 | 83% | > 95% | 8.82 | 7.04 | 7.32 | 7.64 | 7.02 | 6.58 | 6.87 | 7.13 | AUC [20]: 15 µM·h; Cmax [21]: 4200 nM; Tmax [22]: 30 min; Vd [23]: 2 L/kg; clearance [24]: 26.7 mL/min/kg; bioavailability [25]: 102%; concentration at 12 h [26]: 50 nM; Ratio EC50 [11]: 180; Ratio EC50 [12]: 90; Ratio EC50 [13]: 50; Stability (Liver [27]): 83%; Stability (Liver [28]): > 95%; Ratio EC50 [14]: 62; Ratio EC50 [15]: 32; Ratio EC50 [16]: 16; Ratio EC50 [17]: 64 |
| CC(C)c1nc(CN(C)C(=O)N[C@H](C(=O)N[C@@H](Cc2ccccc2)C[C@H](O)[C@H](Cc2ccccc2)NC(=O)OCc2cncs2)C(C)C)cs1 [RITONAVIR] | 8.70 | 7.39 |  |  |  | 7.80 | 5.76 | < 5.52 | < 5.52 | 6.00 | < 5.52 | < 5.52 | < 5.52 |  |

More lines, main results first:

| pEC50 [1] | pEC50 [2] | pKi (Protease) | remaining at 5 µM [18] | remaining at 5 µM [19] | Structure (SMILES) | pEC50 [3] | pEC50 [4] | pEC50 [5] | pEC50 [6] | pEC50 [7] | pEC50 [8] | pEC50 [9] | pEC50 [10] | further results |
| --- | --- | --- | --- | --- | --- | --- | --- | --- | --- | --- | --- | --- | --- | --- |
| 7.70 | 7.18 | 9.82 | 54% | > 95% | CCOc1ccc(C[C@H](NC(=O)c2cccc(N)c2Cl)[C@H](O)C(=O)N2CSC(C)(C)[C@H]2C(=O)NCc2c(C)cccc2C)cc1 |  |  |  |  |  |  |  |  |  |
| 7.44 | 7.06 | 9.12 | 83% | > 95% | COc1cccc(C[C@H](NC(=O)c2cccc(N)c2Cl)[C@H](O)C(=O)N2CCC(C)(C)[C@H]2C(=O)NCc2c(C)cccc2C)c1 |  |  |  |  |  |  |  |  | AUC [20]: 36.7 µM·h; Cmax [21]: 5000 nM; Tmax [22]: 60 min; Vd [23]: 1.9 L/kg; clearance [24]: 16.7 mL/min/kg; bioavailability [25]: 146%; concentration at 12 h [26]: 710 nM; Stability (Liver [27]): 69%; Stability (Liver [28]): > 95% |
| 7.40 | 7.10 | 9.09 | 63% | > 95% | COc1ccc(C[C@H](NC(=O)c2cccc(N)c2Cl)[C@H](O)C(=O)N2CCC(C)(C)[C@H]2C(=O)NCc2c(C)cccc2C)cc1 |  |  |  |  |  |  |  |  |  |
| 7.62 | 7.85 | 9.86 | 58% | > 95% | COc1ccc(C[C@H](NC(=O)c2cccc(N)c2Cl)[C@H](O)C(=O)N2CSC(C)(C)[C@H]2C(=O)NCc2c(C)cccc2C)cc1 |  |  |  |  |  |  |  |  |  |
| 7.20 | 6.57 | 9.06 | 53% | > 95% | CCOc1ccc(C[C@H](NC(=O)c2cccc(N)c2Cl)[C@H](O)C(=O)N2CCC(C)(C)[C@H]2C(=O)NCc2c(C)cccc2C)cc1 |  |  |  |  |  |  |  |  |  |
